Measured values published in publication PMC10147382 (ACS chemical neuroscience, 2022).
Where two headings read alike, the source gives them in different places.

What was measured:
5-HT2A receptor [1] = target: T1, 5-HT2A receptor (Homo sapiens, UniProt P28223); experiment: G protein; format: cell-based
5-HT2B receptor = 5-HT2B receptor (Homo sapiens, UniProt P41595); experiment: G protein; format: cell-based
5-HT2C receptor [2] = target: T2, 5-HT2C receptor (Homo sapiens, UniProt P28335); experiment: G protein; format: cell-based
T2 sequence (P28335 33-458): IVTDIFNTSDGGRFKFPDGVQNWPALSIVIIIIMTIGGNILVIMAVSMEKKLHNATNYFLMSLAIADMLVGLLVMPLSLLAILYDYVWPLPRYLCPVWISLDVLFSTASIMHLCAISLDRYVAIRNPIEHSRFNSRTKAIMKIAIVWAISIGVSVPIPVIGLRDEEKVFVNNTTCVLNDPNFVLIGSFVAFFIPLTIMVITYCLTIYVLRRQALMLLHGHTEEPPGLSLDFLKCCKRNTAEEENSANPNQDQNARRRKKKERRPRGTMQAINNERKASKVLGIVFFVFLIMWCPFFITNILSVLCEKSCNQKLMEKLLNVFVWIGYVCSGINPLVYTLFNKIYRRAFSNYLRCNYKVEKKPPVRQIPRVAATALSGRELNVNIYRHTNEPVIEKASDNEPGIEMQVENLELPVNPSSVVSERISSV

5-HT1A receptor = 5-HT1A receptor (Homo sapiens, UniProt P08908); experiment: 5-HTome G protein activation BRET screen; format: cell-based; settings: 5-HTome screen
5-HT1A receptor, sequence (P08908 whole entry): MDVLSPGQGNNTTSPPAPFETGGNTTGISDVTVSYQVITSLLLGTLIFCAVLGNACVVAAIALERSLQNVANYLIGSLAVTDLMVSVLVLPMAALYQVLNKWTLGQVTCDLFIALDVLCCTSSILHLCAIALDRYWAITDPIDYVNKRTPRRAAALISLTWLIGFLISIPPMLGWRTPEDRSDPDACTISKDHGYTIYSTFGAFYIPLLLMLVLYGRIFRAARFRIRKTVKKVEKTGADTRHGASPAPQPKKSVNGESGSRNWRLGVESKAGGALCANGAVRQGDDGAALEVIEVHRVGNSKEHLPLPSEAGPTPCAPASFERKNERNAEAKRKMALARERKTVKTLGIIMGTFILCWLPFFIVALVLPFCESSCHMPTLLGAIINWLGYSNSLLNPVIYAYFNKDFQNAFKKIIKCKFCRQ
Summary of the method: (§1)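 Human 5-HT receptors (12 in the panel) are tested by G protein-dissociation BRET2. Cells are reverse-transfected about 48 h before assay with receptor:Gα-Rluc8:Beta:GFP2-γ (TRUPATH) at 1:1:1:1 and plated in 1% dFBS. Drug is added in HBSS/20 mM HEPES pH 7.4 with 0.3% BSA and 0.03% ascorbic acid, then incubated 60 min at 37°C. Coelenterazine 400a is 5 uM final. The 510/400 ratio is normalized to % positive control, with EC50/Emax from log(agonist) vs response. Three independent experiments in triplicate.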

5-HT1B receptor = 5-HT1B receptor (Homo sapiens, UniProt P28222); experiment: 5-HTome G protein activation BRET screen; format: cell-based; settings: 5-HTome screen
5-HT1B receptor, sequence (P28222 whole entry): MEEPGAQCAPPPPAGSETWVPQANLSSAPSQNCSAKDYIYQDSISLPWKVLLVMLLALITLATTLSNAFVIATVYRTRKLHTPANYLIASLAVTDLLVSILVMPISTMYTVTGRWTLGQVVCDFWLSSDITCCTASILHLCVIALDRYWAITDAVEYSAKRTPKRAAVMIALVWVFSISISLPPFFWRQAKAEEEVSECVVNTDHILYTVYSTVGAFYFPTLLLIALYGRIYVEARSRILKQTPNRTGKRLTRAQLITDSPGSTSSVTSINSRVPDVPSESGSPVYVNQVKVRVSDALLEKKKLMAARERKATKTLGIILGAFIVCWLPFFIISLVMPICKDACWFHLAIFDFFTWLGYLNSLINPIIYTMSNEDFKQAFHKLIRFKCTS
Summary of the method: as §1

5-HT1D receptor = 5-HT1D receptor (Homo sapiens, UniProt P28221); experiment: 5-HTome G protein activation BRET screen; format: cell-based; settings: 5-HTome screen
5-HT1D receptor, sequence (P28221 whole entry): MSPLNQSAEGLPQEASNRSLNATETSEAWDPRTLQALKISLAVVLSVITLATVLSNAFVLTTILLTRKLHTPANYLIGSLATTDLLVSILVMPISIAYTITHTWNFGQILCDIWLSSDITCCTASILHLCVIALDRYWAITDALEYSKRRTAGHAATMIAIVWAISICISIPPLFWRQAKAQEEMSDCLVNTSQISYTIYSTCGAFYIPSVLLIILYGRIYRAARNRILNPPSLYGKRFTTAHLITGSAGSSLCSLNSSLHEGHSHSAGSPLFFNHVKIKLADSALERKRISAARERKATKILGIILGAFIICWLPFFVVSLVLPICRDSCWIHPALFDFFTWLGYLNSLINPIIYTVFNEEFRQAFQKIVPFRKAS
Summary of the method: as §1

5-HT1e receptor = 5-HT1e receptor (Homo sapiens, UniProt P28566); experiment: 5-HTome G protein activation BRET screen; format: cell-based; settings: 5-HTome screen
5-HT1e receptor, sequence (P28566 whole entry): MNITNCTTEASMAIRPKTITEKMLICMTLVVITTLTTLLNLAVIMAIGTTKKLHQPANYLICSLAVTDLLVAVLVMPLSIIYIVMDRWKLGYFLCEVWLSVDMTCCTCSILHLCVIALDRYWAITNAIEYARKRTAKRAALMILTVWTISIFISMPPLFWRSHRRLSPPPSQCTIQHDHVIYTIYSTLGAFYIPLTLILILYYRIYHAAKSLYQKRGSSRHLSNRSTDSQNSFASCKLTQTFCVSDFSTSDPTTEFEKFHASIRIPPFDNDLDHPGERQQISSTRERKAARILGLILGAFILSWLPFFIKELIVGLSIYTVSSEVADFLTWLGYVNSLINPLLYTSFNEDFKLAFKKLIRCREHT
Summary of the method: as §1

5-HT1F receptor = 5-HT1F receptor (Homo sapiens, UniProt P30939); experiment: 5-HTome G protein activation BRET screen; format: cell-based; settings: 5-HTome screen
5-HT1F receptor, sequence (P30939 whole entry): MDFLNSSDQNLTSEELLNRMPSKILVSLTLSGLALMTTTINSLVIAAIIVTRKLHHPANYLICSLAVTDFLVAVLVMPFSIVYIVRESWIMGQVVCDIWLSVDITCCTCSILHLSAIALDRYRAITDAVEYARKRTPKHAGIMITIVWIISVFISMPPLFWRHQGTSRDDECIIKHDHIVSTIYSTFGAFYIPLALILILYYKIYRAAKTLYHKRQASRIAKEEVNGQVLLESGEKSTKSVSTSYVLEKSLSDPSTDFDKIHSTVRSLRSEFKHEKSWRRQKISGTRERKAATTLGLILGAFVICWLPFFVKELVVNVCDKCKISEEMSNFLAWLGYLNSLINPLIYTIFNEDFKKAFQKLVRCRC
Summary of the method: as §1

5-HT2A receptor [3] = target: T1, 5-HT2A receptor; experiment: Calcium flux assay; format: cell-based
Summary of the method: (§2)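 Flp-In 293 T-Rex cells stably carry tetracycline-inducible human 5-HT2A or 5-HT2C. Expression is induced with tetracycline (2 ug/mL) the day before, with about 7,500 cells/well in 1% dialyzed FBS. Cells are loaded with Fluo-4 Direct for 1 h at 37°C in HBSS/20 mM HEPES pH 7.4 with 2.5 mM probenecid, then held 15 min at RT. Fluorescence is read 10 s baseline, then 5-10 min after drug. Peak fold-over-basal or AUC is normalized to % 5-HT, with EC50/Emax from nonlinear regression.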

5-HT2C receptor [4] = target: T2, 5-HT2C receptor; experiment: Calcium flux assay; format: cell-based; settings: relative to 5-HT
Summary of the method: as §2

5-HT2A receptor [5] = target: T1, 5-HT2A receptor; experiment: Radioligand displacement assay; format: binding; settings: standard radioligand 125I-DOI
mice [6] = experiment: Head twitch response; format: in vivo, mouse
mice [7] = experiment: Open field test; format: in vivo, mouse; settings: for effect on general locomotion: s.c.
mice [8] = experiment: Elevated plus maze; format: in vivo, mouse; settings: 30 minutes and 4 hours post single s.c. injection
Summary of the method: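 Elevated plus maze in mice given a single subcutaneous injection of test compound or a reference psychedelic. Time in open vs closed arms and arm entries are scored at 30 min and 4 h post-injection. n=10/group, mean ± S.E.M. Analysis is two-way ANOVA with Dunnett's post hoc test.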

mice [9] = experiment: Novelty suppressed feeding; format: in vivo, mouse; settings: 7 days post-drug administration; 10mg/kg
[10] = test system: auxilin knockout (KO) mice; experiment: Auxilin KO Parkinson's model, balance beam; format: in vivo, mouse; settings: 10 mg/kg i.p., 15 to 30 minutes after treatment
Summary of the method: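 Auxilin KO and WT mice aged 9-12 months, sex balanced, n=5-7/group. Vehicle is 0.85% saline i.p. at 10 ml/kg. Test compound is 10 mg/kg i.p. in 0.85% saline with 2 molar equivalents of glacial acetic acid, at 10 ml/kg. Baseline testing is done one week before treatment and repeated 15-30 min post-dose. Balance beam: mice walk a raised narrow beam to a safety box, scored as average crossing time and crossings per minute. Mean ± S.E.M.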

[11] = test system: auxilin knockout (KO) mice; experiment: Auxilin KO Parkinson's model, hind limb clasping; format: in vivo, mouse; settings: 10 mg/kg i.p., 15 to 30 minutes after treatment
Summary of the method: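 Auxilin KO and WT mice aged 9-12 months, sex balanced, n=5-7/group, treated i.p. with vehicle (0.85% saline) or test compound at 10 mg/kg in saline with 2 molar equivalents of acetic acid, at 10 ml/kg. Testing is done one week pre-treatment and 15-30 min post-dose. Mice are held by the tail base and lowered for 30 s. Clasping is scored 0 (none), 1 (one limb) or 2 (both limbs), and total clasping duration is recorded. Kruskal-Wallis with Dunn's post hoc test.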

humans = settings: cited from earlier work
patients = settings: cited from earlier work
cats = settings: 10 mg/kg, s.c., versus (R)-DOM 0.5 mg/kg; cited from earlier work
rabbits = settings: cited from earlier work
rats = settings: 10 mg/kg, s.c. or i.p. ref 12, 13; cited from earlier work
[12] = read-out: EC50 (Gq), Gq dissociation BRET

5-HT2B receptor, sequence (P41595 whole entry): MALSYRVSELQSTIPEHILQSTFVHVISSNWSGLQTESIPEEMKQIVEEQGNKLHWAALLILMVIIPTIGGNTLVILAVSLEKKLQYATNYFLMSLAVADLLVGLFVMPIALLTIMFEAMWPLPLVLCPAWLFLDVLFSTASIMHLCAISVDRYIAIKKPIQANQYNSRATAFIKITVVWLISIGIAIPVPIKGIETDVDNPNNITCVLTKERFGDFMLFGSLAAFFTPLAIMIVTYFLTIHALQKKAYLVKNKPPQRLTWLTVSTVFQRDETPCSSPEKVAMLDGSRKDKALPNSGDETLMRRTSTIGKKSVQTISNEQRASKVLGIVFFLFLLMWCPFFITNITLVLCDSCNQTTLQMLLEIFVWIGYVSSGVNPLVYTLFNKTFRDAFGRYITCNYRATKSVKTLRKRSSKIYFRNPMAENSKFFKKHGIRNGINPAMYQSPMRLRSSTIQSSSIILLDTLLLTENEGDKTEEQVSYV
T1 sequence (P28223 whole entry): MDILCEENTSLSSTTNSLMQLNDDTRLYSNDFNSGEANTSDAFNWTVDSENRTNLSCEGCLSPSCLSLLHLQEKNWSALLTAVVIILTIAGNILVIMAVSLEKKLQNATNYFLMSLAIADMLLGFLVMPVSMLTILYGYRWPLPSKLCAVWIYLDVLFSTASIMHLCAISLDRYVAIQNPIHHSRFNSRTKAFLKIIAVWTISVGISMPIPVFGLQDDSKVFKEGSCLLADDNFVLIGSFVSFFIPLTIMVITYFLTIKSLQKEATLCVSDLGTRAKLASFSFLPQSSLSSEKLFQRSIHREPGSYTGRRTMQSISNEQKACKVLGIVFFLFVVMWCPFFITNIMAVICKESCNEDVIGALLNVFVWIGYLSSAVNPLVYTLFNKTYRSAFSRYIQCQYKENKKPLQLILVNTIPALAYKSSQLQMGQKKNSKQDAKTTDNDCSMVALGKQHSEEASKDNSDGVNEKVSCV

Structure (SMILES): CC[C@@H](N)Cc1cc(OC)c(C)cc1OC [(R)-Ariadne]
- EC50 (5-HT2A receptor [1]; 5-HTome screen): < 1000 nM
- Emax (5-HT2A receptor [1]; 5-HTome screen): > 70%
- EC50 (5-HT2A receptor [1]; [12]): 149 nM
- EC50 (5-HT2B receptor; 5-HTome screen): < 1000 nM
- Emax (5-HT2B receptor; 5-HTome screen): > 70%
- EC50 (5-HT2B receptor; [12]): 739 nM
- EC50 (5-HT2C receptor [2]; 5-HTome screen): < 1000 nM
- Emax (5-HT2C receptor [2]; 5-HTome screen): > 70%
- EC50 (5-HT2C receptor [2]; [12]): 249 nM
- EC50 (5-HT1A receptor): 300 to 600 nM
- EC50 (5-HT1B receptor): 4000 nM
- EC50 (5-HT1D receptor): 300 to 600 nM
- EC50 (5-HT1e receptor): 300 to 600 nM
- EC50 (5-HT1F receptor): 300 to 600 nM
- EC50 (5-HT2A receptor [3]; read-out: EC50 (calcium flux)): 30 nM
- Emax (calcium flux) (5-HT2A receptor [3]; relative to 5-HT): 96%
- Emax (calcium flux) (5-HT2C receptor [4]): 60%
- Ki (5-HT2A receptor [5]): 53 nM
- HTR after pretreatment with 5-HT2A antagonist MDL100,907 (volinanserin) (mice [6]; MDL100907 0.01 and 0.032 mg/kg ip 15 min prior): completely inhibited
- dose of peak (maximum) HTR (mice [6]; s.c.): 10 mg/kg
- effect on general locomotion (mice [7]; 10 mg/kg): minor sedative effect
- effect on general locomotion (mice [7]; 30 mg/kg): marked sedation
- time in the center of the arena (mice [7]; mouse, in vivo): trend for spending less time in the center of the arena
- effect on open arm entries and time (mice [8]): acute anxiogenic-like effect
- latency to bite food pellets (mice [9]): dose-dependent trend toward reducing latency to bite
- number of balance beam runs, Aux-KO mice post-treatment [10]: significantly higher and comparable to WT mice
- clasping duration, Aux-KO mice [11]: down to zero
- clasping score, Aux-KO mice [11]: down to zero
- hallucinogenic / psychoactive effect (humans; 25 mg p.o. ref 6): no hallucinogenic effect but a mild threshold psychoactive effect
- psychedelic effects (humans; 100-300 mg, geriatric senile subjects ref 38): no psychedelics effects
- hallucinogenic effects (humans; up to 270 mg, healthy subjects ref 14): No hallucinations or perceptual alterations were observed
- hallucinogenic effects (humans; up to (and beyond) 100 mg per day, route not specified ref 8): no hallucinations
- hallucinogenic effects (humans; up to (and beyond) 100 mg per day, route not specified ref 8, listed as BL-3912A): lack of hallucinogenic effects
- effect in geriatric senile subjects (patients; 50 mg per day ref 8): Improvement in alertness, mobility and sociability
- effect in subjects with Parkinson's disease (patients; 100 mg per day ref 8): nearly complete remission of symptoms
- effect in patients with schizophrenia and bipolar disorder (patients; 50-100 mg per day ref 8): rapid remission of psychotic symptoms
- DOM-like effects (cats): nearly no DOM-like effects
- shift in potency between (R)-DOM and (R)-Ariadne (rabbits): 25 fold
- avoidance behavior (rats): improved avoidance behavior
